Assay results as given in ChEMBL document CHEMBL1137076, “New arylpiperazine 5-HT(1A) receptor ligands containing the pyrimido[2,1-f]purine fragment: synthesis, in vitro, and in vivo pharmacological evaluation” (J Med Chem, 2004).

Key:
Mus musculus = species on record: Mus musculus; assay: Ability to inhibit 8-OH-DPAT-induced hypothermia was taken as a measure of presynaptic antagonistic activity; Antagonist; format: functional, organism-based; conditions: filed as antagonist
[1] = target: 5-hydroxytryptamine receptor 2A (Rattus norvegicus, UniProt P14842); assay: Ability to bind to central serotonin 5-hydroxytryptamine 2A receptor in vitro in cortex of the rat brain using [3H]ketanserin radioligand; format: tissue-based
In short: (§1)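 Competition binding in rat brain tissue: hippocampus with [3H]-8-OH-DPAT (5-HT1A); cortex with [3H]-ketanserin (5-HT2A) or [3H]-prazosin (α1). Ki from at least three experiments using 10–14 concentrations (10⁻¹⁰–10⁻⁵ M), each in triplicate.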

[2] = target: T1, 5-hydroxytryptamine receptor 1A (Rattus norvegicus, UniProt P19327); assay: Ability to bind to central serotonin 5-hydroxytryptamine 1A receptor in vitro in hippocampus of the rat brain using [3H]8-OH-DPAT radioligand; format: tissue-based; in short: as §1
T1 sequence (P19327 whole entry): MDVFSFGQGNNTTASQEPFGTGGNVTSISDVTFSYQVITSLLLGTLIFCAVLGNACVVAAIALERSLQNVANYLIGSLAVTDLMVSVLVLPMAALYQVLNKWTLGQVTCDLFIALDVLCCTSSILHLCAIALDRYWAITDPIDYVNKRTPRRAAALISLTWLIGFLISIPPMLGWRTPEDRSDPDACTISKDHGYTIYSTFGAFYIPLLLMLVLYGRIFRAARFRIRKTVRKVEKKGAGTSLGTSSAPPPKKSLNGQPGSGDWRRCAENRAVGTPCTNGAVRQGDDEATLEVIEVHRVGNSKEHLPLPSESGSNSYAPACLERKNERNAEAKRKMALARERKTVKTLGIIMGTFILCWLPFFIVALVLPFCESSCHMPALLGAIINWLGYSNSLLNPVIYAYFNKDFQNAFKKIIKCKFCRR

[3] = target: T2, 5-hydroxytryptamine receptor 1A (Mus musculus) (UniProt Q64264); assay: Compound was tested for hypothermia with the activation of presynaptic 5-HT1A receptor agonist (8-OH-DPAT) in mice; Antagonist; format: functional; conditions: filed as antagonist
T2 sequence (whole entry): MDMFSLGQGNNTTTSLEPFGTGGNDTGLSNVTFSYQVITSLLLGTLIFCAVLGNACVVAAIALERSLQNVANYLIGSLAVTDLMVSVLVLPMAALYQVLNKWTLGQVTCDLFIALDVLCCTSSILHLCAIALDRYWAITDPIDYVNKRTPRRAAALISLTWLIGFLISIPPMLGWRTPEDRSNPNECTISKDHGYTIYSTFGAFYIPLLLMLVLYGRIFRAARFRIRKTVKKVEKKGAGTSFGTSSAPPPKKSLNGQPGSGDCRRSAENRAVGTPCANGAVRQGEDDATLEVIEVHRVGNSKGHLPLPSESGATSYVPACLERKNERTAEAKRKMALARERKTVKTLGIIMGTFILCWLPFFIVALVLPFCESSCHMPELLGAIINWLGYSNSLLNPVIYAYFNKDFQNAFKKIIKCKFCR

Sequence of 5-hydroxytryptamine receptor 2A (P14842 whole entry): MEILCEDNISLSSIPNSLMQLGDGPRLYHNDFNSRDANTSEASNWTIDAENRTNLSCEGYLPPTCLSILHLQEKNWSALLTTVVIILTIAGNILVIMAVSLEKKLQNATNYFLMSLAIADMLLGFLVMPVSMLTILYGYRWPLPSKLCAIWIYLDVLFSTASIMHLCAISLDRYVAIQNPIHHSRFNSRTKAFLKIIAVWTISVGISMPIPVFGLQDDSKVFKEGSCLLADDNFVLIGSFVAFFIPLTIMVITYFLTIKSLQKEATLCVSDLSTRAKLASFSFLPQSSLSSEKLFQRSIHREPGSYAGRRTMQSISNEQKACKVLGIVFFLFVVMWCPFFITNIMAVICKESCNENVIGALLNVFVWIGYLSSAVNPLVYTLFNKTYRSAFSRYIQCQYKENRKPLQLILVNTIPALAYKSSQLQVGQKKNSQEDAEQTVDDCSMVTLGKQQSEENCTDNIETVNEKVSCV

Ki [1]: 326 nM | Ki [2]: 11.5 nM | Functional profile [3]: Antagonist
SMILES: Cn1c(=O)c2c(nc3nc(NCCN4CCN(c5ccccc5)CC4)ccn32)n(C)c1=O
Functional profile (Mus musculus): Antagonist
